We go through 18 compounds from ChEMBL document CHEMBL4261570, “Design, Synthesis and Preliminary Antimicrobial Evaluation of N-Alkyl Chain Tethered C-5 Functionalized Bis-Isatins” (Medchemcomm, 2017).

Usually pIC50 stands for −log10 of the IC50, conventionally taken in molar units.

pIC50: −log10 of the molar value. The source made the active and inactive calls. The rule behind the calls is not given here.

Series [1] has as its system Trichomonas vaginalis. Put plainly: Antiparasitic activity against Trichomonas vaginalis assessed as parasite growth inhibition at 50 uM after 24 hrs by hemacytometer relative to control. In kind it is functional. The settings on record: read-out: GI. The procedure, abridged: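 G3 strain cultured in TYM Diamond's medium in 15 mL tubes, with compound in DMSO. Controls were untreated and 0.1% DMSO. After 24 h, cells were counted by hemacytometer and normalized to the DMSO controls. Screening was at 50 μM. IC50 came from titrations of 5–40 μM with variable-slope regression, 4 independent trials on different days, and was then re-confirmed.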

Series [2] deals with Giardia intestinalis. The series can be described thus: Antiparasitic activity against Giardia lamblia WB trophozoites assessed as parasite growth inhibition at 50 uM after 48 hrs by ATP bioluminescence-based CellTiter-Glo luminescent cell viability assay relative to control. The following applies: Giardia duodenalis; for inhibition of growth at 50 µM: read-out: GI. The format is functional. The procedure, abridged: (§1)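 Trophozoites kept axenically in TYI-S-33 with penicillin and streptomycin. Each well held 5000 trophozoites and was incubated 48 h at 37 °C under anaerobic conditions in a GasPak pouch. Read-out was CellTiter-Glo ATP luminescence. Controls were 0.5% DMSO vehicle and 30 μM metronidazole. Primary screen at 50 μM in duplicate; hits were those above 50% inhibition. EC50 came from triplicate 8-point series (0.39–50 μM) and dose-response curves.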
(Cellular ATP, detected with luciferase, serves as a proxy for viable cell number.)

Series [3] concerns Entamoeba histolytica. Put plainly: Antiparasitic activity against Entamoeba histolytica HM-1:IMSS trophozoites assessed as parasite growth inhibition at 50 uM after 48 hrs by ATP bioluminescence-based CellTiter-Glo luminescent cell viability assay relative to control. The following applies: for inhibition of growth at 50 µM: read-out: GI. The format is functional. The gist of the method:
as §1

Series [4] deals with Lacticaseibacillus rhamnosus. The series can be described thus: Toxicity in Lactobacillus rhamnosus ATCC 53103 at 100 uM measured after overnight incubation by disc diffusion method. The format is organism-based, GG. The settings on record: in vivo. The procedure, abridged:
(§2)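 Grown in Lactobacilli MRS at 37 °C under anaerobic conditions. Blank 6 mm discs were soaked 20 min at room temperature in a 100 μM working dilution in medium. Discs were placed on streaked agar alongside DMSO vehicle and antibiotic discs (levofloxacin, gentamicin), incubated overnight at 37 °C, and zones of inhibition measured in mm.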
Background: In agar diffusion tests the substance spreads into inoculated agar from a disc or well.

In series [5] the test system is Limosilactobacillus reuteri. Put plainly: Toxicity in Lactobacillus reuteri ATCC 23272 at 100 uM measured after overnight incubation by disc diffusion method. The format is organism-based. The following applies: in vivo. The gist of the method:
as §2

The subject of series [6] is Lactobacillus acidophilus. Put plainly: Toxicity in Lactobacillus acidophilus ATCC 43560 at 100 uM measured after overnight incubation by disc diffusion method. The format is organism-based. The following applies: in vivo. The procedure, abridged:
as §2

Series [7] deals with Escherichia coli. The series can be described thus: Toxicity in Escherichia coli K-12 MG1655 at 100 uM measured after overnight incubation by disc diffusion method. In kind it is organism-based, K-12 substr. MG1655. The settings on record: in vivo. The gist of the method: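 Grown in Luria broth at 37 °C under aerobic conditions. Blank 6 mm discs were soaked 20 min at room temperature in a 100 μM working dilution in medium. Discs were placed on streaked agar alongside DMSO vehicle and antibiotic discs (levofloxacin, gentamicin), incubated overnight at 37 °C, and inhibition zones measured in mm.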

For series [8], the system named is Giardia intestinalis. The series can be described thus: Antiparasitic activity against Giardia lamblia WB trophozoites assessed as parasite growth inhibition after 48 hrs by ATP bioluminescence-based CellTiter-Glo luminescent cell viability assay. The format is functional, organism-based. The following applies: Giardia duodenalis. The procedure, abridged: as §1

The test system of series [9] is Aspergillus parasiticus. Put plainly: Antifungal activity against Aspergillus parasiticus NRRL5862 assessed as fungal growth at 500 uM after 24 hrs by microtiter plate liquid bioassay (reference value: 100%). In kind it is functional. The procedure, abridged: (§3)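 A. parasiticus grown at 35 °C on PDA. Liquid assay in RPMI 1640, 3 × 104 to 5 × 10^4 CFU per mL, triplicate wells, 35 °C. Compounds in DMSO (<2% in media). No-treatment wells carry matched DMSO. Wells scored visually 0–4 versus the no-treatment control: 0 clear, 1 25%, 2 50%, 3 75%, 4 no reduction. Scoring follows CLSI M38-A.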

Series [10] deals with Aspergillus parasiticus. Put plainly: Antifungal activity against Aspergillus parasiticus NRRL5862 assessed as fungal growth at 500 uM after 48 hrs by microtiter plate liquid bioassay (reference value: 100%). In kind it is functional. The procedure, abridged:
as §3

Series [11] deals with Saccharomyces cerevisiae. The series can be described thus: Antifungal activity against Saccharomyces cerevisiae BY4741 assessed as fungal growth at 500 uM after 24 hrs by microtiter plate liquid bioassay (reference value: 100%). The format is functional.
The test system of series [12] is Saccharomyces cerevisiae. The series can be described thus: Antifungal activity against Saccharomyces cerevisiae BY4741 assessed as fungal growth at 500 uM after 48 hrs by microtiter plate liquid bioassay (reference value: 100%). In kind it is functional.

Regarding `O=C1C(=O)N(CCN2C(=O)C(=O)c3cc(Br)ccc32)c2ccccc21`, the inhibition of growth at 50 µM in series [1] turned out to be 100%. For the same compound, the “growth inhibition (GI)” value in series [2] and in series [3] was “inactive” in each case. The Activity result in series [4], in series [5], in [6] and in series [7] was “Non-Toxic” in each case.
Regarding `O=C1C(=O)N(CCCN2C(=O)C(=O)c3ccccc32)c2ccccc21`, the inhibition of growth at 50 µM in [1] is 96.8%; in [2] it was 7.84%. Further, in [3], the “growth inhibition (GI)” value is “inactive”. Further, the Activity entry in series [4], in series [5], in series [6] and in [7] was “Non-Toxic” each time.
Turning to `O=C1C(=O)N(CCCN2C(=O)C(=O)c3cc(Cl)ccc32)c2ccccc21`, the inhibition of growth at 50 µM in series [1] was 100%. The “growth inhibition (GI)” value in series [2] and in series [3] was “inactive” each time. Further, the Activity entry in series [4], in series [5], in series [6] and in series [7] was “Non-Toxic” in each case.
For the compound `O=C1C(=O)N(CCN2C(=O)C(=O)c3ccccc32)c2ccccc21`, the inhibition of growth at 50 µM came to 96.8% in series [1] and 6.75% in series [2]. In series [3], the “growth inhibition (GI)” value was “inactive”. Further, the Activity result in series [4], in series [5], in series [6] and in [7] was “Non-Toxic” each time.
Turning to `O=C1C(=O)N(CCCCCN2C(=O)C(=O)c3ccccc32)c2ccccc21`, the figures for the inhibition of growth at 50 µM in [1], in series [2] and in series [3] were 90.9%, 94.3% and 100%, respectively. For the same compound, in series [8], the pIC50 is 4.59. Also, the Activity result in series [4], in series [5], in series [6] and in series [7] was “Non-Toxic” throughout.
For `O=C1C(=O)N(CCCBr)c2ccccc21`, the inhibition of growth at 50 µM was found to be 59.9% in series [1], 22.9% in [2] and 1.32% in series [3]. Besides, the Activity in [9] is recorded as 75 - 100%; in [10] it was 100%; in series [11], 50%; in [12], 75%; in [4], “Non-Toxic”; in [5] it was “Non-Toxic”. For the same compound, the Activity entry in [6] and in series [7] was “Non-Toxic” in each case.
Consider `O=C1C(=O)N(CCCCN2C(=O)C(=O)c3cc(Cl)ccc32)c2ccccc21`, for which the inhibition of growth at 50 µM in series [1] is 100%. The “growth inhibition (GI)” value in series [2] and in series [3] was “inactive” in each case. Further, the Activity is 100% in series [9]; 100% in [10]; 25% in series [11]; 75% in series [12]; “Non-Toxic” in [4]; “Non-Toxic” in [5]. Moreover, the Activity entry in series [6] and in series [7] was “Non-Toxic” throughout.
Consider `O=C1C(=O)N(CCCCCCCCN2C(=O)C(=O)c3cc(Br)ccc32)c2ccccc21`, for which the values for the inhibition of growth at 50 µM in series [1] and in series [2] were 96.8% and 51.1%, respectively. Also, the “growth inhibition (GI)” value in [3] is “inactive”. The Activity entry in series [4], in [5], in series [6] and in series [7] was “Non-Toxic” each time.
Turning to `O=C1C(=O)N(CCCCCCN2C(=O)C(=O)c3cc(Br)ccc32)c2ccccc21`, the inhibition of growth at 50 µM is 100% in series [1] and 43.2% in series [2]. Further, the “growth inhibition (GI)” value in series [3] was “inactive”. For the same compound, the Activity result in series [4], in series [5], in series [6] and in [7] was “Non-Toxic” throughout.
For the compound `O=C1C(=O)N(CCN2C(=O)C(=O)c3cc(F)ccc32)c2ccccc21`, the inhibition of growth at 50 µM in series [1] is 45.5%; in [2], 8.15%. In series [3], the “growth inhibition (GI)” value is “inactive”. Moreover, the Activity result in series [4], in series [5], in series [6] and in series [7] was “Non-Toxic” throughout.
As for `O=C1C(=O)N(CCCCCCN2C(=O)C(=O)c3cc(F)ccc32)c2ccccc21`, the inhibition of growth at 50 µM in [1] came out at 100%; in [2], 30.9%. In [3], the “growth inhibition (GI)” value was “inactive”. In addition, the Activity entry in [4], in series [5], in [6] and in series [7] was “Non-Toxic” in each case.
Regarding `O=C1C(=O)N(CCCCCCCCN2C(=O)C(=O)c3cc(F)ccc32)c2ccccc21`, the results for the inhibition of growth at 50 µM in [1] and in series [3] were 100% and 13.8%, respectively. The “growth inhibition (GI)” value in [2] is “inactive”. Also, the Activity result in series [4], in [5], in series [6] and in [7] was “Non-Toxic” each time.
`CCCCCCCCOC(=O)c1cc(O)c(O)c(O)c1` [OCTYL_GALLATE]: the Activity in [9], in series [10], in series [11] and in [12] was 0% in each case.
Take `O=C1C(=O)N(CCCCCN2C(=O)C(=O)c3cc(Br)ccc32)c2ccccc21`: the inhibition of growth at 50 µM in series [1] was determined as 100%. The “growth inhibition (GI)” value in [2] and in [3] was “inactive” each time. Also, the Activity is reported as 100% in [9]; 100% in series [10]; 50% in [11]; 100% in series [12]; “Non-Toxic” in series [4]; “Non-Toxic” in series [5]. Besides, the Activity entry in [6] and in [7] was “Non-Toxic” in each case.
Turning to `O=C1C(=O)N(CCCCCCCCN2C(=O)C(=O)c3cc(Cl)ccc32)c2ccccc21`, the inhibition of growth at 50 µM was determined as 75.8% in series [1] and 8.56% in series [2]. In addition, the “growth inhibition (GI)” value in [3] was “inactive”. Moreover, the Activity result in [4], in series [5], in series [6] and in [7] was “Non-Toxic” throughout.
For the compound `O=C1C(=O)N(CCCCN2C(=O)C(=O)c3ccccc32)c2ccccc21`, the results for the inhibition of growth at 50 µM in series [1] and in series [2] were 61.3% and 11.6%, respectively. Besides, the “growth inhibition (GI)” value in [3] is “inactive”. Besides, the Activity result in series [4], in series [5], in series [6] and in [7] was “Non-Toxic” each time.
On to `O=C1C(=O)N(CCCCN2C(=O)C(=O)c3cc(F)ccc32)c2ccccc21`, for which the inhibition of growth at 50 µM in series [1] came out at 100%; in [2], 1.2%. The “growth inhibition (GI)” value in series [3] was “inactive”. For the same compound, the Activity entry in series [4], in series [5], in [6] and in [7] was “Non-Toxic” throughout.
With `O=C1C(=O)N(CCCCCCN2C(=O)C(=O)c3ccccc32)c2ccccc21`, the inhibition of growth at 50 µM amounted to 45.5% in series [1] and 9.68% in series [2]. In addition, the “growth inhibition (GI)” value in [3] is “inactive”. In addition, the Activity entry in series [4], in series [5], in series [6] and in series [7] was “Non-Toxic” throughout.
